# Measurements from ChEMBL document CHEMBL1240409, “Design, synthesis and evaluation of (E)-alpha-benzylthio chalcones as novel inhibitors of BCR-ABL kinase” (Bioorg Med Chem, 2010).
# Tests used:
# [1] = tested on: DU-145; assay: Growth inhibition of human DU145 cells after 96 hrs by trypan blue exclusion assay; assay type: functional; conditions: DU-145, 96 h
# [2] = tested on: K562; assay: Growth inhibition of human K562 cells expressing p210Bcr/Abl after 96 hrs by trypan blue exclusion assay; assay type: functional, cell-based; conditions: K562, 96 h
# Outline: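 K562 cells were kept in RPMI with 10% FBS and penicillin–streptomycin at 37 °C under 5% CO2. Cells were seeded at 1 × 10^5 cells/mL with a range of compound concentrations, using DMSO as the negative control. After 96 h, viability was counted by Trypan blue exclusion and expressed as percent of DMSO control to derive GI50.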
GI50 [1] [µM],GI50 [2] [µM],SMILES
> 100,> 100,CSc1ccc(/C=C(/SCc2ccc(Cl)cc2)C(=O)c2ccc(C(=O)O)cc2)cc1
10,1,COc1ccc(/C=C(/Sc2ccccc2Cl)C(=O)c2ccc(Cl)cc2)c(OC)c1OC
1,1,O=C(/C(=C\c1ccc(O)cc1)SCc1ccc(Cl)c(Cl)c1)c1ccc(Cl)cc1
1,1,O=C(/C(=C\c1ccc(Cl)cc1)Sc1ccc(Br)cc1)c1ccc(Br)cc1
> 100,> 100,Cc1ccc(S(=O)(=O)/C(=C/c2ccc(F)cc2F)C(=O)c2ccc(Br)cc2)cc1
> 100,> 100,O=C(O)c1ccc(/C=C(/SCc2ccc(Cl)cc2)C(=O)c2ccc(C(=O)O)cc2)cc1
25,10,CCOc1ccc(/C=C(/Sc2ccc(C)cc2)C(=O)c2ccc(Cl)cc2)cc1OC
50,50,COc1ccc(C(=O)/C(=C\c2c(OC)cc(OC)cc2OC)Sc2ccc(F)cc2)cc1
25,25,COc1cc(OC)c(/C=C(\C(=O)c2ccc(Br)cc2)S(=O)(=O)Cc2ccc(Cl)cc2)c(OC)c1
20,1,COc1ccc(/C=C(/Sc2ccc(Br)cc2)C(=O)c2ccc(Br)cc2)c(F)c1
> 100,> 100,Cc1ccc(S/C(=C/c2c(O)cc(O)cc2O)C(=O)c2ccc(Cl)cc2)cc1
1,1,O=C(/C(=C\c1ccc([N+](=O)[O-])c(O)c1)SCc1ccc(Br)cc1)c1ccc([N+](=O)[O-])cc1
25,1,COc1cc(OC)c(/C=C(\C(=O)c2ccc(Cl)cc2)S(=O)(=O)Cc2ccc(F)cc2)c(OC)c1
> 100,> 100,Cc1ccc(/C=C(/SCc2ccc(F)cc2)C(=O)c2ccc(Cl)cc2)s1
10,1,O=C(/C(=C\c1ccc(Cl)c([N+](=O)[O-])c1)Sc1ccc(Br)cc1)c1ccc(Br)cc1
10,10,Cc1ccc(S(=O)(=O)/C(=C/c2sccc2C)C(=O)c2ccc(Cl)cc2)cc1
50,50,Cc1ccc(S/C(=C/c2sccc2C)C(=O)c2ccc(Br)cc2)cc1
1,1,Cc1ccc(CS/C(=C/c2c[nH]c3ccc(Cl)cc23)C(=O)c2ccc(Cl)cc2)cc1
25,25,O=C(/C(=C\c1ccccc1F)S(=O)(=O)c1ccc(Br)cc1)c1ccc(Cl)cc1
> 100,> 100,O=C(/C(=C\c1ccc(O)c([N+](=O)[O-])c1)SCc1ccc(Br)cc1)C1CCNC1 (stereo not given)
10,10,Cc1ccc(CS/C(=C/c2cc(C)ccc2C)C(=O)c2ccc(Cl)cc2)cc1
20,20,COc1ccc(S(=O)(=O)/C(=C/c2ccc(Cl)cc2Cl)C(=O)c2ccc(Br)cc2)cc1
50,50,O=C(/C(=C\c1ccc(O)cc1O)SCc1ccc(Cl)cc1)c1ccc(Cl)cc1
25,25,CCOc1ccc(/C=C(/SCc2ccc(C)cc2)C(=O)c2ccc(Cl)cc2)cc1OC
1,1,O=C(/C(=C\c1ccc(O)c([N+](=O)[O-])c1)Sc1ccc(Br)cc1)c1ccc(Br)cc1

GI50 [1] [µM],GI50 [2] [µM],SMILES
10,1,COc1ccccc1/C=C(/SCc1ccc(Cl)cc1)C(=O)c1ccc([N+](=O)[O-])cc1
1,1,Cc1cc(C)cc(/C=C(\C(=O)c2ccc(Cl)cc2)S(=O)(=O)Cc2ccc(Cl)cc2)c1
10,1,Cc1ccc(S/C(=C/c2cc([N+](=O)[O-])ccc2F)C(=O)c2ccc(Cl)cc2)cc1
10,10,O=C(/C(=C\c1cccc(Cl)c1Cl)SCc1ccc(Cl)cc1)c1ccc(Br)cc1
10,10,Cc1ccc(S(=O)(=O)/C(=C/c2c[nH]c3ccc(Cl)cc23)C(=O)c2ccc(Br)cc2)cc1
25,25,COc1ccccc1/C=C(\C(=O)c1ccc(Cl)cc1)S(=O)(=O)Cc1ccc(Cl)cc1
50,1,CCOc1ccc(/C=C(/Sc2ccc(C)cc2)C(=O)c2ccc(Br)cc2)cc1OC
4,4,COc1ccc(C(=O)/C(=C\c2ccc(Cl)cc2)S(=O)(=O)c2ccc(Cl)cc2)cc1
50,50,Cc1ccc(/C=C(\C(=O)c2ccc(Cl)cc2)S(=O)(=O)Cc2ccc(F)cc2)s1
25,10,CSc1ccc(/C=C(/SCc2ccc(C)cc2)C(=O)c2ccc(Cl)cc2)cc1
1,1,O=C(/C(=C\c1ccc(F)cc1Cl)Sc1ccc(Br)cc1)c1ccc(Br)cc1
10,10,Cc1cc(C)cc(/C=C(/SCc2ccc(Br)cc2)C(=O)c2ccccc2Cl)c1
25,10,Cc1ccc(CS(=O)(=O)/C(=C/c2ccc(Br)cc2)C(=O)c2ccc(Cl)cc2)cc1
50,50,Cc1ccsc1/C=C(/SCc1ccccc1F)C(=O)c1ccc(Cl)cc1
1,1,COc1ccc(/C=C(/SCc2ccc(F)cc2)C(=O)c2ccc(Br)cc2)cc1O
1,1,COc1ccccc1/C=C(\C(=O)c1ccc(Br)cc1)S(=O)(=O)c1ccc(C)cc1
1,1,Cc1ccc(CS/C(=C/c2c[nH]c3ccc(Br)cc23)C(=O)c2ccc(Cl)cc2)cc1
10,1,COc1ccc(/C=C(/SCc2ccc(Cl)cc2)C(=O)c2ccc(Cl)cc2)cc1
25,25,O=C(/C(=C\c1cc(Br)c(O)c(Br)c1)S(=O)(=O)Cc1ccc(Br)cc1)c1ccc(Br)cc1
10,1,O=C(/C(=C/c1ccc(Cl)cc1)Cc1ccc(Cl)cc1)c1ccc(Cl)cc1Cl
1,1,COc1ccc(S/C(=C/c2ccc(Cl)cc2Cl)C(=O)c2ccc(Br)cc2)cc1
50,50,O=C(/C(=C\c1ccc(O)cc1O)Sc1ccccc1Br)c1ccc(Cl)cc1
1,1,O=C(/C(=C\c1cc(I)c(O)c(I)c1)SCc1ccc(Br)cc1)c1ccc(Br)cc1
1,1,O=C(/C(=C\c1ccc(Br)cc1)SCc1ccc(Cl)cc1)c1ccc(Br)cc1
1,1,COc1ccc(/C=C(/SCc2ccc(Cl)cc2)C(=O)c2ccc(Br)cc2)cc1O

GI50 [1] [µM],GI50 [2] [µM],SMILES
50,50,O=C(/C(=C\c1ccc(Cl)cc1)S(=O)(=O)c1ccc(Br)cc1)c1ccc(Br)cc1
> 100,50,COc1cc(OC)c(/C=C(/SCc2ccc(Cl)cc2)C(=O)c2ccc([N+](=O)[O-])cc2)c(OC)c1
1,1,O=C(/C(=C\c1ccccc1OCc1ccccc1)S(=O)(=O)c1ccc(F)cc1)c1ccc(Cl)cc1
1,1,O=C(/C(=C\c1ccc(Cl)cc1Cl)Sc1ccc(Br)cc1)c1ccc(Br)cc1
50,50,O=C(/C(=C\c1ccc(O)c([N+](=O)[O-])c1)S(=O)(=O)Cc1ccc(Br)cc1)c1c(F)c(F)c(F)c(F)c1F
1,9,O=C(/C(=C\c1ccc(I)cc1)S(=O)(=O)c1ccc(Br)cc1)c1ccc(Br)cc1
> 100,> 100,COc1ccc(C(=O)/C(=C\c2ccc(Br)cc2)Sc2ccc(F)cc2)cc1
1,1,COc1cc(C(=O)/C(=C\c2ccc(O)c([N+](=O)[O-])c2)SCc2ccc(Br)cc2)cc(OC)c1OC
10,1,Cc1ccc(S/C(=C/c2c[nH]c3ccccc23)C(=O)c2ccc(Cl)cc2)cc1
10,10,Cc1ccc(S/C(=C/c2ccc(Cl)cc2Cl)C(=O)c2ccc(Cl)cc2)cc1
25,1,CSc1ccc(/C=C(/SCc2ccc(Cl)cc2)C(=O)c2ccc(Cl)cc2)cc1
50,25,COc1ccc(/C=C(\C(=O)c2ccc(Cl)cc2)S(=O)(=O)Cc2ccccc2Cl)cc1
> 100,> 100,COc1ccc(C(=O)/C(=C\c2ccc(Cl)cc2)Sc2ccc(F)cc2)cc1
1,8,O=C(/C(=C\c1ccc(Br)cc1)Sc1ccccc1Br)c1ccc(Br)cc1
1,1,Cc1ccc(S/C(=C/c2c[nH]c3ccc(Cl)cc23)C(=O)c2ccc(Cl)cc2)cc1
25,50,Cc1ccc(S/C(=C/c2ccc(Br)cc2)C(=O)c2ccc(Cl)cc2)cc1
10,10,O=C(/C(=C\c1ccc(O)c([N+](=O)[O-])c1)SCc1ccc(Br)cc1)c1c(F)c(F)c(F)c(F)c1F
1,1,COc1ccccc1/C=C(\C(=O)c1ccc(Cl)cc1)S(=O)(=O)c1ccc(C)cc1
25,25,O=C(/C(=C\c1c[nH]c2ccccc12)S(=O)(=O)c1ccc(Br)cc1)c1ccc(Br)cc1
50,50,CN(C)c1ccc(/C=C(/SCc2ccc(Br)cc2)C(=O)c2ccc(C(=O)O)cc2)cc1
50,50,Cc1ccc(CS/C(=C/c2ccc(F)cc2C(F)(F)F)C(=O)c2ccc(Cl)cc2)cc1
20,> 50,O=C(C(=Cc1ccc(I)cc1)S(=O)(=O)Cc1ccc(I)cc1)c1ccc(Br)cc1
25,10,O=C(/C(=C\c1ccc(Cl)cc1)S(=O)(=O)c1ccc(Cl)cc1)c1ccc(Cl)cc1
25,10,Cc1ccc(CS/C(=C/c2ccc(F)c(C)c2)C(=O)c2ccc(Cl)cc2)cc1
10,10,O=C(/C(=C\c1ccc(O)c([N+](=O)[O-])c1)SCc1ccc(Br)cc1)c1ccc([N+](=O)[O-])cc1
